The source made the active and inactive calls. No cut-off for these calls is given here.
Columns and labels:
[1] = Antioxidant activity assessed as inhibition of lipid peroxidation at 0.5 mM after 5 days by ferric-thiocyanate method; type: functional
Outline: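 Linoleic acid peroxidation: 2.51% linoleic acid in EtOH mixed with 0.05 M phosphate buffer pH 7.0, EtOH and water. Sample added from 10 mM EtOH stock, 0.5 mM final. Capped vial kept in dark at 40 °C for 5 days. Aliquot diluted in 75% EtOH, ammonium thiocyanate and ferrous chloride in HCl added, A500 read after 3 min. Blank lacks compound.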

[2] = test system: Radical scavenging activity; experiment: Antioxidant activity assessed as DPPH radical scavenging activity at 0.02 mM; type: functional
Outline: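 Sample in EtOH (0.02 mM final) added to 0.1 M acetate buffer pH 5.5 plus 0.5 mM DPPH in EtOH. Mixture stood 30 min at room temperature. Modified from a published DPPH method.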

COc1cc([C@H]2c3c(ccc(O)c3OC)C=C(C=O)[C@@H]2CO)ccc1O
Activity [1]: Active
Activity [2]: Active

COc1cc(-c2c3c(cc4cc(OC)c(O)cc24)C(=O)OC3)ccc1O
Activity [1]: Active
Activity [2]: Active

COc1cc(-c2c(O)c(C=O)cc3cc(OC)c(O)cc23)ccc1O
Activity [1]: Active
Activity [2]: Active

COc1cc(-c2c3c(cc4cc(OC)c(O)cc24)C(=O)NC3)ccc1O
Activity [1]: Active
Activity [2]: Active

COc1cc(-c2cc(C=O)cc3cc(OC)c(O)cc23)ccc1O
Activity [1]: Active
Activity [2]: Active

COc1cc([C@H]2c3cc(O)c(OC)cc3C=C(C=O)[C@@H]2CO)ccc1O
Activity [1]: Active
Activity [2]: Active

Reference: ChEMBL document CHEMBL1148978, “Lignan derivatives and a norditerpene from the seeds of Vitex negundo” (J Nat Prod, 2004)
